# Only some compounds are listed: those with a hit (about 1.9% of all), similar ones and a draw of the others.
# MBD2 inh – inhibitors of MBD2 binding to methylated DNA, primary screen, biochemical, TR-FRET, DNA-binding domain, human | Methyl-CpG-binding domain protein 2 (Homo sapiens), Q9UBB5 | MBD2 binding to methylated oligonucleotide | inhibition, % at 4.4 µM | 370,000 tested, 0.31% active; in the data active means inhibition above about 13%
# Target sequence (Q9UBB5 whole entry, looked up, the tested form may be a part): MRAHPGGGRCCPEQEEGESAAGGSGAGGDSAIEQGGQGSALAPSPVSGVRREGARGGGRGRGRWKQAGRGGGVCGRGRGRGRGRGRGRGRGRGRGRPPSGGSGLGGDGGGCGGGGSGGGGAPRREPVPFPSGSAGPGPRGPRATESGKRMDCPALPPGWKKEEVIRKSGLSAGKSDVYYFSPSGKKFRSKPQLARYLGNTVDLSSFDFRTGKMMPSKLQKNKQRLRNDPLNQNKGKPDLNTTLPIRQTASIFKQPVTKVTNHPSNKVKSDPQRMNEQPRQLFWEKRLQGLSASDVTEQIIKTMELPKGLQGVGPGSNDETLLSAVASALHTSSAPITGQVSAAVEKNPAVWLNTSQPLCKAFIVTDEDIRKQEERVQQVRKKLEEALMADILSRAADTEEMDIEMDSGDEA
# Rin1 Abl inh – inhibitors of Rin1-Abl protein binding, primary screen, biochemical, TR-FRET; Tyrosine-protein kinase ABL1 (Homo sapiens) + Ras and Rab interactor 1 (Homo sapiens), …; inhibition, % at 7.35 µM; 360,000 tested, 0.4% active; AID 588664, 2011; in the data active means inhibition above about 5%, passing the limit was not always enough
# UHRF1 binding – UHRF1 methylated DNA binding inhibitors, primary screen, counter-screen for MBD2 inhibitor project, biochemical, TR-FRET, human UHRF1, single concentration; E3 ubiquitin-protein ligase UHRF1 (Homo sapiens), Q96T88; 370,000 tested, 0.75% active; UHRF1 binding to methylated oligo; inhibition, % at 4.4 µM; in the data active means inhibition above about 21%;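 further: UHRF1 SRA domain binding a hemimethylated CpG hairpin DNA probe; 0% = median of test compound wells and 100% = reference inhibitor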
# TDP2 absorb – human TDP2 enzyme inhibitors, primary screen, biochemical, epi absorbance, recombinant enzyme. Tyrosyl-DNA phosphodiesterase 2 (Homo sapiens), O95551. T5PNP hydrolysis, p-nitrophenol absorbance 415 nm. 370,000 tested, 0.34% active. AID 720702, 2013. inhibition, % at 12.8 µM;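 active means inhibition above the mean of all tested compounds plus 3 SD, set per campaign, cut at about 25% in these data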;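 further: 0% = DMSO with enzyme and 100% = buffer with substrate but no TDP2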
#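 System: recombinant human TDP2 / Amount: 120 nM TDP2 per well / Also added: 5 mM T5PNP chromogenic substrate / Doses: 12.8 µM single point, 1% DMSO / Incubation: 2 h at 37 °C / Detection: p-Nitrophenol epi absorbance / Evaluation: % inhibition relative to enzyme-containing and enzyme-free wells / Repeats: singlicate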
# LEDGF integ inh – blockers of LEDGF/p75-dependent integrase strand transfer – biochemical, TR-FRET, high throughput, primary screen; HIV-1 integrase (with human LEDGF/p75); TR-FRET IN-LEDGF/p75 DNA integration, Eu/Cy5; inhibition, % at 3.7 µM; 370,000 tested, 0.64% active;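 active means inhibition above the screen-wide mean plus 3 SD, cut at about 13% in these data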;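 further: signal is the Cy5 over europium emission ratio at 671 and 618 nm; 0% = plate median of compound wells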
# IN multimer act – HIV-1 IN multimer formation enhancers, counter-screen for LEDGF/p75 integration inhibitor project, biochemical, TR-FRET; 2,000 tested, 17% active; activation, % at 7.7 µM; TR-FRET HIV-1 integrase multimerization; shares compounds with LEDGF integ inh; in the data active means activation above about 8.9%
# TR-FRET interf – TR-FRET optical interference artefacts, confirmation, artefact control for LEDGF/p75-dependent integration inhibitor project, biochemical, HIV-1 IN multimerization. shares compounds with LEDGF integ inh. TR-FRET optical interference counterscreen. inhibition, % at 7.7 µM. 2,000 tested, under 10 active. AID 1053135, 2014;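 active means inhibition above the mean over all tested compounds plus 3 SD, which no compound reached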;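 further: 0% = integrase with antibodies and DMSO and 100% = antibodies without integrase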
# LEDGF integ conf – inhibitors of HIV-1 IN-LEDGF/p75 DNA integration, confirmation, biochemical, TR-FRET; AID 1053136, 2014; inhibition, % at 3.7 µM; shares compounds with LEDGF integ inh; TR-FRET LEDGF/p75-dependent HIV-1 integration; 2,000 tested, 36% active; in the data active means inhibition above about 14%
# Numbers without * were called inactive; · = no result shown.
SMILES,MBD2 inh,Rin1 Abl inh,UHRF1 binding,TDP2 absorb,LEDGF integ inh,IN multimer act,TR-FRET interf,LEDGF integ conf
COc1ccc(OC)c(C2Nc3c(Cl)ccc(C(=O)O)c3C3C=CCC32)c1 (configuration not stated),1,0,1,13,9,·,·,·
CCCCNC(=O)C[C@@H]1C(=O)N(CCc2ccc(Cl)cc2)/C2=C/CCCCC[C@@]21C(=O)OCC,-2,·,-2,6,0,·,·,·
Cc1cccc(-c2n[nH]c(=S)n2/N=C/C=C/c2ccco2)c1,11,0,26*,-7,29*,2,-12,8
CCOC(=O)c1c(C)[nH]c(N=Nc2cc(C(=O)O)cc(C(=O)O)c2)c1C,-1,3,11,-22,14*,9,-45,2
O=C(c1ccccc1)c1cccs1,6,2,-1,1,-1,·,·,·
O=C(Nc1ccccc1)c1cc(C2CCCCN2C(=O)c2ccc3c(c2)CCO3)on1 (configuration not stated),0,2,0,-2,6,·,·,·
C[C@H]1C(=O)N2[C@@H](C[C@]3(c4c[nH]c5ccccc45)c4ccccc4N(S(=O)(=O)c4ccccc4)[C@H]23)C(=O)N1C,4,·,2,4,-2,·,·,·
COc1cc(-c2cccs2)cc(=O)c2c(C)oc(C)c12,5,4,3,-3,17*,1,-4,6
COc1ccc(Cc2nc3ccc(C(=O)NCCCSC)cc3o2)cc1OC,2,-1,2,2,-5,·,·,·
c1cncc(-c2nc(NCCCn3ccnc3)c3ccccc3n2)c1,4,-1,-2,11,4,·,·,·
O=C(CN(C(=O)c1csnn1)c1ccc2c(c1)OCCO2)NCc1ccccc1,-1,3,-1,6,26*,-2,9,-2
CC(=O)N1CCC(N2CCN(c3ccccc3F)CC2)CC1,4,-6,6,5,40*,1,-5,-3
Cc1ccc(N2C(=O)/C(=C/c3ccco3)SC2=S)cc1,2,-1,11,2,19*,0,0,11
COC(=O)[C@]12C[C@H](CC(=O)NCCCCc3ccccc3)C(=O)N(Cc3ccc4c(c3)OCO4)C1=C[C@H](C(C)C)O[C@@H]2C1CC1,-1,·,1,-10,-3,·,·,·
CCCc1cc(=O)n2[nH]c(-c3ccccc3)cc2n1,2,0,-4,-4,-2,·,·,·
CC(=O)N1CCN(c2ccc(NCc3ccc(C)s3)cc2)CC1,1,-2,0,19,15*,6,-22,1
CCN(CC)C(=O)[C@H]1C[C@H](CC(=O)NCc2ccco2)C(=O)N2CCc3c([nH]c4cc(-c5ccco5)ccc34)[C@]12C,-3,0,-1,-4,17*,0,-1,-2
COP(=O)(OC)c1ccc(NCc2cc(O)ccc2O)cc1,-2,4,2,-5,20*,64*,-225,24*
COc1ccccc1NC(=O)CCNC(=O)c1ccc(C)cc1,0,-2,-1,4,-2,·,·,·
O=C(N/N=C/C=C/c1ccco1)C(O)c1ccccc1 (configuration not stated),3,0,13,-1,26*,7,-26,26*
O=C(CSc1nnc(-c2ccc(Cl)cc2)n1Cc1ccco1)Nc1ccc(S(=O)(=O)Nc2nccs2)cc1,-2,·,2,-2,19*,6,-21,5
COc1ccccc1CNC1CCC12CCC(c1ccccc1)CC2 (configuration not stated),-1,·,0,-4,-2,·,·,·
COCCNC(=O)/C(C#N)=C/c1c(N2CCN(c3ccc(OC)cc3)CC2)nc2c(C)cccn2c1=O,-1,-4,-7,-10,2,·,·,·
CC1CCN(CCCNS(=O)(=O)c2cc3c(cc2Br)CCN3C(=O)C2CC2)CC1,2,·,-3,11,-2,·,·,·
CN(C)S(=O)(=O)c1ccc(C(=O)Nc2cc(=O)n(C)c(=O)n2C)cc1,2,1,0,-1,44*,1,-3,1
SMILES,MBD2 inh,Rin1 Abl inh,UHRF1 binding,TDP2 absorb,LEDGF integ inh,IN multimer act,TR-FRET interf,LEDGF integ conf
Cc1ccccc1N1CCN(S(=O)(=O)c2ccc3c(c2)n(C)c(=O)c(=O)n3C)CC1,-2,·,2,-1,1,·,·,·
Cc1ccccc1C(=O)Nc1ccc(S(=O)(=O)NCC2CCCO2)cc1 (configuration not stated),2,6,0,7,15*,0,2,0
C[C@H]1CN([C@@H](C)CO)C(=O)CCCn2nncc2CO[C@@H]1CN(C)CC1CC1,5,·,-1,3,0,·,·,·
CC(=O)OCCCN1CCC2(CCCCC2)C1=O,-2,·,-3,11,-2,·,·,·
CC(C)CN=Cc1c(O)c([N+](=O)[O-])cc2oc3c(c12)CCCC3,-14,-3,-13,8,49*,0,1,66*
Cc1ccc(N=C2NC(=O)/C(=C/C=C/c3ccco3)S2)cc1,1,2,5,5,22*,17*,-62,58*
CC1(C)Cc2cccc(OC(=O)NCCc3ccc(F)cc3)c2O1,0,·,-2,-2,15*,1,-5,-11
Cc1ccnc(N2CCC(C(=O)NNC(=O)c3ccccc3)CC2)n1,0,0,-2,4,-2,·,·,·
O=C(NN=C(c1ccccc1)c1ccccn1)c1ccccc1,-3,2,8,6,21*,-1,2,-1
CC(=O)Nc1ccc(S(=O)(=O)N(CC(=O)NCC2CCCO2)Cc2ccccc2Cl)cc1 (configuration not stated),-6,3,-3,6,1,·,·,·
Cc1ccc(C(=O)O)cc1N1C(=O)c2cccc3c([N+](=O)[O-])ccc(c23)C1=O,0,0,19,-4,14*,3,-12,27*
Cc1ccc(N2NC(=O)/C(=C/c3ccc(-c4ccc(Cl)c(C(=O)O)c4)o3)C2=O)cc1C,-2,1,4,-5,-2,·,·,·
